Experimental data taken from paper PMC11144404 (Drug Design, Development and Therapy, 2024).

What was measured:
[1] = tested on: healthy Chinese volunteers; experiment: Safety and tolerability; type: in vivo, human; conditions: per treatment period
Outline: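 12 enrolled healthy Chinese men aged 18–40 y with BMI 19–26 kg/m2. All had normal blood chemistry, haematology, urinalysis, vital signs and hepatitis/HIV serology, and stopped interfering medications 4 weeks before the study. Treatment-emergent adverse events were recorded as events and subjects for each treatment period (multiple-dose monotherapy with each drug, then co-administration). Drug relatedness was assessed.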

[2] = Steady-state plasma pharmacokinetics of HCTZ alone or with henagliflozin; type: in vivo, human
[3] = 2.5 mg dose group; cited from earlier work
[4] = Steady-state plasma pharmacokinetics of henagliflozin alone or with HCTZ; type: in vivo, human
[5] = tested on: healthy subjects and patients with T2DM; conditions: cited from earlier work

Decrease of Css,max by co-administration ([2]; co-administration with henagliflozin vs HCTZ alone) | Increase of Css,max by co-administration ([4]; co-administration with HCTZ vs henagliflozin alone) | 90% CI of ratio of geometric means (combination: monotherapy) for AUCτ,ss ([4]; henagliflozin, compared with bioequivalence interval) | Structure (SMILES) | All TEAEs, number of subjects ([1]; of 12 subjects) | Diarrhea, number of subjects ([1]; of 12 subjects) | Drug-related TEAEs, number of subjects ([1]; of 12 subjects) | Eczema, number of subjects ([1]; of 12 subjects) | Subjects reporting TEAEs ([1]; of 12 subjects) | Thirst, number of subjects ([1]; of 12 subjects) | 90% CI of ratio of geometric means (combination: monotherapy) for AUCτ,ss ([2]; HCTZ, compared with bioequivalence interval) | Difference in AUC0-24h and Cmax between males and females [3] | Benefit of 20 mg group compared with 5 mg and 10 mg groups (PK/PD) ([5]; 5–20 mg dosing range, healthy subjects and patients with T2DM) | Effect on blood glucose, blood electrolytes, or blood pressure ([5]; healthy people) | Dizziness, number of subjects ([1]; of 12 subjects) | All TEAEs, number of subjects ([1]; of 12 subjects, listed as henagliflozin) | All TEAEs, number of events ([1]; figure in brackets) | Drug-related TEAEs, number of events ([1]; figure in brackets)
19.41% |  |  | NS(=O)(=O)c1cc2c(cc1Cl)NCNS2(=O)=O [HCTZ, Hydrochlorothiazide] | 11 | 2(2) | 11 | 0(0) | 91.7% | 10(10) | within the bioequivalence interval of 0.80–1.25 |  |  |  |  |  |  | 
 | 24.32% | fell between 0.80 and 1.25 | CCOc1ccc(Cc2cc([C@@]34OC[C@@](CO)(O3)[C@@H](O)[C@H](O)[C@H]4O)ccc2Cl)cc1F [Henagliflozin] | 4(4) | 2(2) |  | 1(1) | 33.3% |  |  | no statistical difference | no significant benefit | no effect | 1(1) | 4 | four | all TEAEs were considered to be related to henagliflozin
